Test results reported in ChEMBL document CHEMBL1132207, “Homology modeling of gelatinase catalytic domains and docking simulations of novel sulfonamide inhibitors” (J Med Chem, 1999).

Tests used:
[1] = biological target: Matrix metalloproteinase-9 (Homo sapiens, UniProt P14780); experiment: Inhibitory activity against Matrix metalloprotease-9 (concentration required for 50% inhibition of enzyme activity)
How it was run: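 Substrate added from a 1 mM DMSO stock, reaction 60 min, stopped with 3% acetic acid. Fluorescence read at ex 320/em 405 nm. Mean of two assays; IC50 taken as 50% inhibition.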

[2] = biological target: 72 kDa type IV collagenase (Homo sapiens, UniProt P08253)
Sequence of 72 kDa type IV collagenase (P08253 whole entry): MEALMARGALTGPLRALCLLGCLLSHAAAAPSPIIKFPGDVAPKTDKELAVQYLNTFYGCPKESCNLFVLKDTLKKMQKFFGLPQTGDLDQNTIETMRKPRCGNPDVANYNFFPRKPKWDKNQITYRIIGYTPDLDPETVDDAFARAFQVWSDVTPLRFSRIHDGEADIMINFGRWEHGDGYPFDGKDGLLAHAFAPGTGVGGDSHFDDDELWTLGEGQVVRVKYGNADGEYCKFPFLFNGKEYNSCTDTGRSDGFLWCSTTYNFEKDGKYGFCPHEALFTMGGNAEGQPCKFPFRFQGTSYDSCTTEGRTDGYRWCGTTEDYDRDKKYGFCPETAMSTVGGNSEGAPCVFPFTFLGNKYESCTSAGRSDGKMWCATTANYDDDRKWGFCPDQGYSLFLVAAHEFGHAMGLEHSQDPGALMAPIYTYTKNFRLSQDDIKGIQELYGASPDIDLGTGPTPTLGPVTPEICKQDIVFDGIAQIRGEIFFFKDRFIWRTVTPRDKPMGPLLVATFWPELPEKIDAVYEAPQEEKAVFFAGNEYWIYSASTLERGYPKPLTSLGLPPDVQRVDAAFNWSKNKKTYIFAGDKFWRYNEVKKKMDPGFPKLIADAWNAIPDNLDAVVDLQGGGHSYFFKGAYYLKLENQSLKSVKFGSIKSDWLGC

Sequence of Matrix metalloproteinase-9 (P14780 whole entry): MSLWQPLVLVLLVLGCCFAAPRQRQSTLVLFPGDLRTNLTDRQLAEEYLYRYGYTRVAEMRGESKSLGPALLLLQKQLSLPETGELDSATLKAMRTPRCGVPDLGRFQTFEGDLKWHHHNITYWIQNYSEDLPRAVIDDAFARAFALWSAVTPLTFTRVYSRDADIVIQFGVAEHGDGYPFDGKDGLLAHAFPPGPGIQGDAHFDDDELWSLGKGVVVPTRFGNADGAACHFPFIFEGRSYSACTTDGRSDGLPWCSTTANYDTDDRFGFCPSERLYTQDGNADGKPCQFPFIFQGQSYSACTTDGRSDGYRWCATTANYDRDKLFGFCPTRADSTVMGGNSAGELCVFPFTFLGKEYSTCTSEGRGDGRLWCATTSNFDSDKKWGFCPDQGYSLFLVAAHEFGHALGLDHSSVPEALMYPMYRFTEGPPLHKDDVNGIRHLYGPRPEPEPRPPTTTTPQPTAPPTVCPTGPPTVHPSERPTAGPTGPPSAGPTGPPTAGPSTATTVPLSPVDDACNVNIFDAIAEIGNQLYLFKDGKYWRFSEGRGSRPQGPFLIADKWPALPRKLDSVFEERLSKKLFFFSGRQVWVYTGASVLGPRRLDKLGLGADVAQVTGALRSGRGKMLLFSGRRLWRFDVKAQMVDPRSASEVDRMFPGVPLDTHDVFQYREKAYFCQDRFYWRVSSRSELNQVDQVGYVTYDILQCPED

| SMILES | IC50 [1] [nM] | IC50 [2] [nM] |
| --- | --- | --- |
| CCCCc1ccc(C#Cc2ccc(S(=O)(=O)N[C@H](Cc3c[nH]c4ccccc34)C(=O)O)s2)cc1 | 2700 |  |
| CCCCOc1ccc(C#Cc2ccc(S(=O)(=O)N[C@H](Cc3c[nH]c4ccccc34)C(=O)O)s2)cc1 | 2000 |  |
| O=C(O)[C@@H](Cc1c[nH]c2ccccc12)NS(=O)(=O)c1ccc2ccccc2c1 | > 20000 | 500 |
| O=C(O)[C@@H](Cc1ccccc1)NS(=O)(=O)c1ccc(-c2ccccc2)cc1 | 2700 |  |
| O=C(O)[C@@H](Cc1c[nH]c2ccccc12)NS(=O)(=O)c1ccc(C#Cc2ccc(Oc3ccccc3)cc2)s1 | 2300 |  |
| CCCCOc1ccc(C#Cc2ccc(S(=O)(=O)N[C@@H](C(=O)O)C(C)C)s2)cc1 | 210 | 4.7 |
| CCc1ccc(C#Cc2ccc(S(=O)(=O)N[C@H](Cc3c[nH]c4ccccc34)C(=O)O)s2)cc1 | 7.3 |  |
| O=C(N[C@H](Cc1ccccc1)C(=O)O)c1ccc(-c2ccccc2)cc1 | > 20000 |  |
| CC(C)[C@H](C(=O)O)N(C)S(=O)(=O)c1ccc(-c2nnn(-c3ccccc3)n2)cc1 | 870 |  |
| COc1ccc(C#Cc2ccc(S(=O)(=O)N[C@H](Cc3c[nH]c4ccccc34)C(=O)O)cc2)cc1 | 8.2 | 0.65 |
| O=C(O)[C@@H](Cc1ccccc1)NS(=O)(=O)c1ccc(-c2ccc(-c3ccccc3)cc2)cc1 | 12 | 4.4 |
| O=C(O)[C@@H](Cc1c[nH]c2ccccc12)NS(=O)(=O)c1cccc2ccccc12 | > 20000 | > 20000 |
| COc1ccc(C#Cc2ccc(S(=O)(=O)N[C@H](Cc3c[nH]c4ccccc34)C(=O)O)cc2[N+](=O)[O-])cc1 | 1900 | 33 |
| CCc1ccc(C#Cc2ccc(S(=O)(=O)N[C@@H](C(=O)O)C(C)C)s2)cc1 | 4.4 | 4.8 |
| CCCCc1ccc(C#Cc2ccc(S(=O)(=O)N[C@@H](C(=O)O)C(C)C)s2)cc1 | 210 | 5.4 |
| Cc1ccccc1C#Cc1ccc(S(=O)(=O)N[C@H](Cc2c[nH]c3ccccc23)C(=O)O)s1 | 1700 | 81 |
| O=C(O)[C@@H](Cc1ccccc1)NS(=O)(=O)c1ccc(Br)cc1 | > 20000 | 7100 |
| CC(C)[C@@H](NS(=O)(=O)c1ccc(-c2nnn(-c3ccccc3)n2)cc1)C(=O)O | 72 |  |
| O=C(O)[C@@H](Cc1ccccc1)NS(=O)(=O)c1ccc(C#Cc2ccccc2)cc1 | 340 | 20 |
| CC(C)[C@@H](NS(=O)(=O)c1ccc(C#Cc2ccc(Oc3ccccc3)cc2)s1)C(=O)O | 260 | 18 |
| Cc1ccc(C#Cc2ccc(S(=O)(=O)N[C@@H](C(=O)O)C(C)C)s2)cc1 | 24 | 5.9 |
| Cc1ccc(C#Cc2ccc(S(=O)(=O)N[C@H](Cc3c[nH]c4ccccc34)C(=O)O)s2)cc1 [S-3304] | 9.6 |  |
